Bioassay records from PubChem.
HTR2A ag = agonists of mouse serotonin 5-HT2A receptor (HTR2A); P35363; CHO-K1 mHTR2A beta-arrestin complementation, luminescence; percent of 30 µM serotonin response; activation, % at 7.6 µM; 360,000 compounds, 0.66% hits; AID 624169;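 active = activation above a run cutoff, the mean activation of all tested compounds plus 3 SD, cut at about 14% in these data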
CCR6 antagonist = blocks CCL20-driven beta-arrestin recruitment at human CCR6; P51684; CHO-K1 CCR6 PathHunter beta-arrestin, luminescence, CCL20-stimulated; inhibition, % at 20 µM; 340,000 compounds, 0.49% hits; AID 493098;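 active = compounds whose inhibition of the agonist-driven luminescence signal at 20 µM reaches about 50%, limit read from the data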;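 note: cells stimulated with CCL20 at 14 nM final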
APJ antag = antagonists of human APJ apelin receptor. CHO-K1 APJ beta-arrestin complementation, luminescence. P35414. inhibition, % at 20 µM. 330,000 compounds, 0.32% hits;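 active = inhibition above about 40% at 20 µM, limit read from the data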;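 note: cells challenged with 10 nM apelin-13 agonist together with compound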
CXCR6 inh = blocks human CXCR6 beta-arrestin recruitment | CHO-K1 PathHunter CXCR6 beta-arrestin, luminescence | inhibition, % at 20 µM | AID 602244 | O00574 | 360,000 compounds, 0.36% hits; in the data active = inhibition above about 34%, passing the limit was not always enough;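 note: antagonist mode with CXCL16 agonist at 10 nM final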
APJ ag = APJ receptor agonism | AID 2520 | 330,000 compounds, 0.11% hits | activation, % at 20 µM | CHO-K1 APJ PathHunter beta-arrestin, luminescence; 0% DMSO wells, 100% apelin;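 active = activation more than six SD over the plate average, tested at 20 µM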
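assay system = CHO-K1 APJ beta-arrestin complementation cell line | input = cell density 1000 per well | dosing = compound 20 µM once, DMSO 1% | timing = compound 90 min 25 °C, reagent 1 h | measured by = luminescence from split beta-galactosidase complementation, Galacton Star/Emerald II substrate | read-out basis = APJ agonist activity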
EBI2 antag = blocks human EBI2 receptor beta-arrestin signaling; P32249; EBI2 beta-arrestin recruitment, luminescence, 7a,25-OHC stimulated; inhibition, % at 5 µM; 360,000 compounds, 0.81% hits; in the data active = inhibition above about 38%;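 note: enzyme fragment complementation signal reports receptor beta-arrestin coupling in cells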
Target sequence (P32249 whole entry, looked up, the tested form may be a part): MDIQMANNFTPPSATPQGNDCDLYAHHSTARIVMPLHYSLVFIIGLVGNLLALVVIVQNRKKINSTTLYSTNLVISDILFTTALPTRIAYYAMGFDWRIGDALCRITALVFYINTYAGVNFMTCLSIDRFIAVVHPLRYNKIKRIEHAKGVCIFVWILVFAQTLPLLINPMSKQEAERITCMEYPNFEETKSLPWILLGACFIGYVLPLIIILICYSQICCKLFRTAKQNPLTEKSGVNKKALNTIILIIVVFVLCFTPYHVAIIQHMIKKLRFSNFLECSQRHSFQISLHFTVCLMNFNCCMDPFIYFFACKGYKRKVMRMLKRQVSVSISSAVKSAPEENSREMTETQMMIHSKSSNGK
EBI2 conf = EBI2 (human) antagonism, single concentration confirmation; EBI2 beta-arrestin luminescence, 7a,25-OHC antagonism; 2,400 compounds, 29% hits; inhibition, % at 5 µM; shares compounds with EBI2 antag;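 active = inhibition of at least 50%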
EBI2 ag = EBI2 agonism counter-screen; shares compounds with EBI2 antag; EBI2-expressing cells, agonist mode, luminescence, 60 min; 0% vehicle, 100% 7α,25-dihydroxycholesterol control; activation, % at 5 µM; 2,400 tested, under 10 active;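 active = activation of at least 50%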
bGal cs = inhibits E. coli beta-galactosidase, counter-screen for EBI2 antagonists; shares compounds with EBI2 antag; inhibition, % at 5 µM; purified beta-galactosidase, luminescent Galacton Star, 15 min; 2,400 compounds, 1% hits;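 active = replicate-average signal at least 3 plate SD below neutral wells, shown as high inhibition, flagging enzyme-inhibiting false positives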;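 note: higher means stronger loss of beta-gal luminescence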
Hits are given with their value; . = inactive; / = not tested or not shown. The list is not random: actives were taken first. Their share in the collection is about 2.1%.

SMILES	HTR2A ag	CCR6 antagonist	APJ antag	CXCR6 inh	APJ ag	EBI2 antag	EBI2 conf	EBI2 ag	bGal cs
OC[C@@H]1CN(Cc2ccc(Cl)cc2)C[C@H](n2cnc3c(NC4CCC4)ncnc32)O1	.	/	/	.	/	44.5	.	.	.
S=C(NCC1CCCO1)N1CCN(c2nc(-c3ccc(Cl)cc3)cs2)CC1 (configuration not stated)	.	.	.	.	.	85.8	66.0	.	.
COc1ccccc1/C=N/NC(=O)NC12CC3CC(CC(C3)C1)C2	.	.	.	.	.	47	.	.	.
CCCCOC(=O)Nc1ccccc1C(=O)OC	.	.	.	.	.	.	/	/	/
COc1ccc2cc(C(=O)N3CCN(c4ccccc4OC)CC3)[nH]c2c1	.	.	.	.	.	74.5	.	.	.
COc1ccc(NC(=O)c2cc3ccccc3o2)cn1	.	.	.	.	.	38	.	.	.
CC(C)c1ccc(C(=O)NCc2ccc(Cl)cc2)cc1	.	.	.	.	.	61.1	.	.	.
N#C/C(=C/c1ccc(-c2ccc(S(N)(=O)=O)cc2)o1)C(=O)Nc1ccccc1	.	.	.	.	.	.	/	/	/
CC(CCC(=O)NN)C1CCC2C3CCC4CC(O)CCC4(C)C3CCC12C (configuration not stated)	.	.	/	.	/	.	/	/	/
CCCCCn1c(SCc2ccncc2)nc2cc(C(=O)NCc3ccco3)ccc2c1=O	.	.	.	.	.	37.5	.	.	.
Cc1cc(NC(=O)c2ccc3c(c2)C(=O)N(Cc2ccccc2)C3=O)no1	.	.	.	.	.	47.2	.	.	.
COc1ccc(S(=O)(=O)NCCc2ccccc2)c2cccnc12	.	.	.	.	.	.	/	/	/
O=C1[C@@H]2Cc3c([nH]c4ccccc34)C(c3cccc([N+](=O)[O-])c3)N2C(=O)CN1C1CCN(Cc2ccccc2)CC1 (some centres not stated)	.	/	.	.	.	41.0	.	.	.
O=C1CN(c2ccccc2F)C(=O)CN1c1ccccc1F	.	.	.	.	.	.	/	/	/
O=C(/C=C/c1ccc(Cl)cc1)N(Cc1ccccc1)c1ccccn1	.	.	.	.	.	40.9	.	.	.
Cc1ccccc1NC(=O)c1sc(Cl)nc1-c1ccccc1	.	.	.	.	.	.	/	/	/
N#CCOc1ccccc1/C=C/c1nc2ccccc2c(=O)[nH]1	.	.	.	.	.	.	/	/	/
CC(=O)Nc1ccc(C(=O)Nc2ccc(S(=O)(=O)N3CCOCC3)cc2)cc1	.	.	.	.	.	.	/	/	/
O=[N+]([O-])c1cccc(N=Cc2sc3ccccc3c2O)c1	/	/	.	/	.	/	/	/	/
CCC(=O)c1ccc(OCC(=O)Nc2nc(-c3cccnc3)cs2)cc1	.	.	.	.	.	.	/	/	/
CC(N)c1csc(Nc2ccc(C(=O)NCCO)cc2)n1 (configuration not stated)	.	/	/	.	/	.	/	/	/
COc1cc(/C=N/NC(=O)COc2ccc(Cl)cc2)ccc1OS(=O)(=O)c1ccc(C)cc1	.	.	.	.	.	42	.	.	.
CCOc1cc(/C=N/NC(=O)c2nnn(-c3nonc3N)c2C)ccc1OCc1ccc(F)cc1	.	.	.	.	.	52	.	.	.
O=C(C1=C(O)C(=O)N(Cc2ccco2)C1c1cccc(Cl)c1)c1ccco1 (configuration not stated)	.	.	.	.	.	.	/	/	/
C=CCn1c(SCC(=O)NNC(=O)Nc2cccc(Cl)c2)nnc1-c1ccccc1	.	.	.	.	.	61	.	.	.
SMILES	HTR2A ag	CCR6 antagonist	APJ antag	CXCR6 inh	APJ ag	EBI2 antag	EBI2 conf	EBI2 ag	bGal cs
COc1ccc(/C=N/Nc2ccc(C(=O)O)cc2)c(OC)c1OC	.	.	.	.	.	.	/	/	/
CCOC(=O)C1C(C(=O)NN)C1C(=O)Nc1ccccc1 (configuration not stated)	.	.	.	.	.	.	/	/	/
Cn1cnnc1SCC(C)(C)NS(=O)(=O)c1ccc(Cl)cc1	.	.	.	.	.	.	/	/	/
Cc1ccc(N2CC(C(=O)Nc3cc(C)ccc3F)CC2=O)cc1 (configuration not stated)	.	.	.	.	.	53.0	.	.	.
CC1(C(=O)NCc2ccccc2Br)CCN1Cc1csc2ccccc12 (configuration not stated)	.	/	/	.	/	61.4	51.0	.	.
O=C(Nc1ccc2c(c1)OCCO2)C(c1ccnc2ccccc12)N1CCN(C/C=C/c2ccccc2)CC1 (configuration not stated)	.	/	/	.	/	50	.	.	.
CC(=O)Nc1cccc(-c2ccnc3c2CC(C(=O)NCc2cccs2)O3)c1 (configuration not stated)	.	/	/	.	/	.	/	/	/
COc1ccc(C(=O)Nc2ccc(N3CCN(Cc4ccccc4)CC3)cc2)cc1	.	.	.	.	.	.	/	/	/
CC(Sc1nc2cc([N+](=O)[O-])ccc2n1-c1ccc(F)cc1)C(=O)NCc1ccc2c(c1)OCO2 (configuration not stated)	.	.	.	.	.	54	.	.	.
O=C(CNC(=O)c1ccc(Br)o1)NNC(=O)c1cccc(Cl)c1	.	.	.	.	.	.	/	/	/
NC[C@H](Cc1ccccc1)NCCCCC1CCCCC1	.	.	.	.	.	.	/	/	/
CCOc1ccc(N(CC(=O)NCCOc2ccc(C)cc2)S(=O)(=O)c2ccccc2)cc1	.	.	.	.	.	91	65	.	.
CCC(=O)n1nc(-c2ccc(OC)cc2)nc1N	.	.	.	.	.	.	/	/	/
COc1ccc(CC(=O)Nc2cc(S(=O)(=O)N3CCOCC3)ccc2N2CCCC2)c(OC)c1	.	.	/	.	/	.	/	/	/
COc1cc(C(=O)NCC(=O)N/N=C/c2cccc(OC(=O)c3ccco3)c2)cc(OC)c1OC	.	.	.	.	.	.	/	/	/
O=C(c1cc2cc(F)ccc2[nH]1)N1CCN(Cc2ccc3c(c2)OCO3)CC1	.	.	.	.	.	93	79	.	.
Cc1cc(OC(=O)c2cccc(Cl)c2)c([N+](=O)[O-])c(=O)[nH]1	.	.	.	.	.	.	/	/	/
Cc1cc(NS(=O)(=O)c2ccc(NC(=O)c3ccc(Cl)cc3Cl)cc2)no1	.	.	.	.	.	.	/	/	/
